Test results taken from ChEMBL document CHEMBL1921779, “Pharmacological validation of Trypanosoma brucei phosphodiesterases B1 and B2 as druggable targets for African sleeping sickness” (J Med Chem, 2011).

Tests used:
[1] = Inhibition of His-tagged catalytic domain Trypanosoma brucei brucei PDEB2 expressed in baculovirus infected insect Sf21 cells
[2] = Inhibition of His-tagged catalytic domain Trypanosoma brucei brucei PDEB1 expressed in baculovirus infected insect Sf21 cells
[3] = tested on: Trypanosoma brucei brucei; test: Antitrypanosomal activity against blood stream Trypanosoma brucei brucei 427 after 48 hrs by Alamar blue assay; format: functional, organism-based; settings: Trypanosoma brucei, 427, 48 h
[4] = Inhibition of His-tagged catalytic domain Trypanosoma brucei brucei PDEB1 expressed in baculovirus infected insect Sf21 cells at 100 uM
Summary of the method: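 Inhibitor preincubated 10 min before substrate, final DMSO 2%, 5% or 10%. BioMol green phosphate read at 620nm. Initial-velocity change versus vehicle; mean of ≥3 independent experiments.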

[5] = Inhibition of His-tagged catalytic domain Trypanosoma brucei brucei PDEB1 expressed in baculovirus infected insect Sf21 cells at 10 uM
Summary of the method: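 Single-concentration screen of purified His-tagged TbrPDEB1 catalytic domain (0.25 µg) at 37°C in 10 mM Tris pH 7.4, 0.2 mg/ml BSA, 10 mM MgCl2, 25 µM cAMP and excess 5'-nucleotidase. Inhibitor in DMSO (2%, 5% or 10% final) preincubated 10 min before substrate. BioMol green phosphate read-out at 620 nm; percent inhibition of initial velocity versus vehicle control.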

[6] = tested on: Trypanosoma brucei brucei; test: Cytotoxicity against Trypanosoma brucei brucei at 100 uM

Row | SMILES | IC50 [1] [µM] | IC50 [2] [µM] | EC50 [3] [µM] | further results
1 | COc1ccc(C(=O)Nc2c(Cl)cncc2Cl)cc1OC | > 100 | > 100 |  | 
2 | COc1ccc(C(=O)Nc2c(Cl)cncc2Cl)cc1OCc1ccccc1 | 11.2 | 12.5 | 10.1 | 
3 | COc1cc(Cl)c(C(=O)Nc2c(Cl)cncc2Cl)cc1OC |  | > 100 |  | 
4 | O=C(Nc1c(Cl)cncc1Cl)c1ccc(OC(F)F)c(OCC2CC2)c1 [ROFLUMILAST] |  | > 100 |  | 
5 | COc1ccc(C(=O)Nc2c(Cl)cncc2Cl)c(Cl)c1OC |  | > 100 |  | 
6 | CCOc1cc(C(=O)Nc2c(Cl)cncc2Cl)ccc1OC | 34 | 16.5 |  | 
7 | CCCCOc1cc(C(=O)Nc2c(Cl)cncc2Cl)ccc1OC | 14.3 | 7.7 | 17.7 | 
8 | OCCN(CCO)c1nc(N2CCCCC2)c2nc(N(CCO)CCO)nc(N3CCCCC3)c2n1 [DIPYRIDAMOLE] |  | 72 |  | inhibition [4]: > 50%
9 | Cc1noc(/C(=C/c2cccc(-c3cc(C(C)(C)S(C)(=O)=O)cc4cccnc34)c2)c2ccc(S(C)(=O)=O)cc2)n1 |  |  |  | inhibition [5]: > 50%
10 | COc1ccc(C(=O)Nc2c(Cl)cncc2Cl)cc1OC1CCCC1 | 11.4 | 4.7 | 9.57 | inhibition [4]: > 50%
11 | COc1cc2c(cc1OC)-c1c/c(=N\c3c(C)cc(C)cc3C)n(C)c(=O)n1CC2 [TREQUINSIN] | 25.4 | 12 | 5.8 | inhibition [4]: > 50%
12 | COc1ccc(C(=O)Nc2c(Cl)cncc2Cl)cc1OC(C)C | > 30 | > 30 | 27.6 | 
13 | COc1cc(C(=O)Nc2c(Cl)cncc2Cl)cc(OC)c1OC |  | > 100 | > 100 | Activity [6]: 10%
14 | CCCCOc1cc(CC2CNC(=O)N2)ccc1OC (stereo unspecified) [RO-201724] |  | > 100 |  | 
15 | COc1cccc(Nc2c(C(N)=O)cnc3c(C)cc(S(=O)(=O)c4cccc(C(=O)N(C)C)c4)cc23)c1 |  |  |  | inhibition [5]: > 50%
16 | CCOc1ccc(C(=O)Nc2c(Cl)cncc2Cl)cc1OCC |  | > 100 |  | 
17 | COc1cc(C(=O)Nc2c(Cl)cncc2Cl)ccc1OC(C)=O |  | > 100 |  | 
18 | COc1ccc(C2CNC(=O)C2)cc1OC1CCCC1 (stereo unspecified) [ROLIPRAM] |  | > 100 |  | 
19 | CCCOc1cc(C(=O)Nc2c(Cl)cncc2Cl)ccc1OC | 9.4 | 13.6 | 13 | 
20 | CS(=O)(=O)Oc1ccc2c(NC(N)=O)c(C(=O)c3ccc(Cl)cc3Cl)oc2c1 | > 10 | > 10 |  | 
21 | COc1cc2ncnc(N3CC[C@@H](Oc4cnc5ccccc5n4)C3)c2cc1OC |  |  |  | inhibition [4]: > 55%
